From ChEMBL document CHEMBL4130352, “Ciprofloxacin-nitroxide hybrids with potential for biofilm control” (Eur J Med Chem, 2017)
Values after ≈ are worked out from the molar mass of the structure shown. Active and inactive are the calls of the source. The calls are words filed in the database; no cut-off is given here.

Assays:
RD = assay: Cytotoxicity against human RD cells assessed as reduction in cell viability at 5 to 40 uM after 24 hrs by LDH release assay; format: cell-based
How it was run: (§1)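 HEK 293 and RD cells were grown in DMEM with 10% FBS at 37°C, 5% CO2, and seeded the day before at 50,000 (HEK 293) or 20,000 (RD) cells per well. Compounds (5 mM DMSO stock) were added at 5–40 μM for 24 h, with 0.8% DMSO in all wells. LDH release was normalised to untreated cells and 3 h lysis-buffer controls. Run in triplicate.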

Pseudomonas aeruginosa [1] = assay: Antibiofilm activity against Pseudomonas aeruginosa PA14 assessed as removal of biomass at 20 uM preincubated for 24 hrs measured after 2 hrs by SYTO/propidium iodide double-staining-based confocal laser scanning microscopic analysis relative to control; format: functional
Pseudomonas aeruginosa [2] = assay: Antibiofilm activity against Pseudomonas aeruginosa PA14 assessed as total live biofilm biomass eradication at 20 uM preincubated for 24 hrs measured after 2 hrs by SYTO/propidium iodide double-staining-based confocal laser scanning microscopic analysis relative to control; format: functional
Pseudomonas aeruginosa [3] = assay: Effect on Pseudomonas aeruginosa PA14 assessed as dead cells at 20 uM preincubated for 24 hrs measured after 2 hrs (reference value: 4%); format: organism-based
Pseudomonas aeruginosa [4] = assay: Inhibition of planktonic growth of Pseudomonas aeruginosa PA14 assessed as reduction of colony forming units after 24 hrs; format: organism-based
How it was run: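 Overnight PA14 cultures were diluted 1:100 with or without compound (0–160 μM) and incubated 24 h. Samples were then 10-fold serially diluted and plated on LB agar, grown overnight at 37°C, and CFU were counted.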

Pseudomonas aeruginosa [5] = assay: Inhibition of planktonic growth of Pseudomonas aeruginosa PA14 after 24 hrs by broth microdilution method; format: organism-based; conditions: in vitro
How it was run: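 Broth microdilution in polypropylene microtiter plates. Compounds added as DMSO solutions, inoculum 5×10^5 CFU/mL final, incubated 37 °C for 24 h. MIC taken as the lowest concentration with no visible growth.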

HEK293 = assay: Cytotoxicity against HEK293 cells assessed as reduction in cell viability at 5 to 40 uM after 24 hrs by LDH release assay; format: cell-based; conditions: human, hek293, 24 h; how it was run: as §1
Pseudomonas aeruginosa [6] = assay: Antibiofilm activity against Pseudomonas aeruginosa PA14 assessed as dispersion of bacteria from biofilms at 20 uM after 18.5 hrs relative to control; format: functional
How it was run: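 PA14 biofilms pre-grown 2 days at 37°C in flow cells, then treated with 20 μM compound. Dispersed cells collected from chamber effluent at set times, plated on Pseudomonas Isolation Agar at 37°C, counted next day as CFU/mL. Fold change in viable dispersed cells calculated against untreated PA14 biofilms.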

Pseudomonas aeruginosa [7] = assay: Antibiofilm activity against Pseudomonas aeruginosa PA14 assessed as dispersion of bacteria from biofilms at 20 uM after 2 to 3 hrs; format: functional, organism-based
How it was run: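 PA14 biofilms grown 2 days in flow cells at 37°C, then exposed to 20 μM compound. Dispersed cells were collected from chamber effluent at set times, plated on Pseudomonas Isolation Agar and incubated at 37°C. CFU/mL was counted the next day, and fold-change in dispersed viable cells was calculated against untreated PA14 effluent.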

Pseudomonas aeruginosa [8] = assay: Antibiofilm activity against Pseudomonas aeruginosa PA14 assessed as removal of mature biofilm at 40 uM preincubated for 24 hrs measured after 2 hrs by SYTO/propidium iodide double-staining-based confocal laser scanning microscopic analysis relative to control; format: functional

| Structure (SMILES) | MIC (Pseudomonas aeruginosa [4]) | MIC (Pseudomonas aeruginosa [5]) | Activity (RD) | Activity (Pseudomonas aeruginosa [1]) | Activity (Pseudomonas aeruginosa [2]) | Activity (Pseudomonas aeruginosa [3]) | Activity (HEK293) | fold change (FC) (Pseudomonas aeruginosa [6]) | Activity (Pseudomonas aeruginosa [7]) | Activity (Pseudomonas aeruginosa [8]) |
| --- | --- | --- | --- | --- | --- | --- | --- | --- | --- | --- |
| CC1(C)CC(C(=O)N2CCN(c3cc4c(cc3F)c(=O)c(C(=O)O)cn4C3CC3)CC2)C(C)(C)N1[O] (stereo not drawn) | – | 160 µM (≈ 79.9 µg/mL) | – | 67% | 67% | 0% | – | – | – | – |
| CC1(C)CC(C(=O)N2CCN(c3cc4c(cc3F)c(=O)c(C(=O)O)cn4C3CC3)CC2)CC(C)(C)N1[O] | – | 312 µM (≈ 160 µg/mL) | Non-Toxic | 37% | 41% | 6% | Non-Toxic | – | Active | – |
| CC1(C)CC(N2CCN(c3cc4c(cc3F)c(=O)c(C(=O)O)cn4C3CC3)CC2)CC(C)(C)N1[O] | – | – | – | – | 80% | 50% | – | – | – | <=95% |

More lines, main results first:

| MIC (Pseudomonas aeruginosa [4]) | MIC (Pseudomonas aeruginosa [5]) | Structure (SMILES) | Activity (RD) | Activity (Pseudomonas aeruginosa [1]) | Activity (Pseudomonas aeruginosa [2]) | Activity (Pseudomonas aeruginosa [3]) | Activity (HEK293) | fold change (FC) (Pseudomonas aeruginosa [6]) | Activity (Pseudomonas aeruginosa [7]) | Activity (Pseudomonas aeruginosa [8]) |
| --- | --- | --- | --- | --- | --- | --- | --- | --- | --- | --- |
| > 160 µM | > 284 µM | CON1C(C)(C)c2ccc(C(=O)N3CCN(c4cc5c(cc4F)c(=O)c(C(=O)O)cn5C4CC4)CC3)cc2C1(C)C | Non-Toxic | 53% | 54% | 2% | Non-Toxic | – | – | – |
| – | > 303 µM | CON1C(C)(C)CC(C(=O)N2CCN(c3cc4c(cc3F)c(=O)c(C(=O)O)cn4C3CC3)CC2)CC1(C)C | Non-Toxic | 17% | 30% | 16% | Non-Toxic | 0 | – | – |
| – | 311 µM (≈ 160 µg/mL) | CON1C(C)(C)CC(C(=O)N2CCN(c3cc4c(cc3F)c(=O)c(C(=O)O)cn4C3CC3)CC2)C1(C)C (stereo not drawn) | – | 24% | 31% | 9% | – | – | – | – |
| – | 0.5 µM (≈ 0.166 µg/mL) | O=C(O)c1cn(C2CC2)c2cc(N3CCNCC3)c(F)cc2c1=O [CIPROFLOXACIN] | – | – | – | – | – | – | – | – |
